From the array DNA melting data of Ke et al. (doi:10.1101/2024.01.08.574731)

Tests used:
[1] = melting temperature; fluorescence melt of hairpins on a sequencing array, two-state fit, raised by 9.35 °C to match UV melts; conditions: sodium 0.088 M
Procedure, shortened: (§1)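 In 50 mM Na-HEPES pH 8.0 containing 25 mM NaCl, hairpins from the library on a sequenced MiSeq flow cell were imaged for Cy3 fluorescence at 2.5 °C steps up to 60 °C, with Cy3 and quencher oligos annealed. After normalisation to pre-quench Cy3 and to control constructs, two-state fits with bootstrapping gave melting temperature and folding enthalpy. Four replicates were combined by inverse-variance weighting, and fitted temperatures were shifted up by 9.35 °C to match UV melts.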

[2] = folding enthalpy; higher = less favourable; fluorescence melt of hairpins on a sequencing array, two-state fit; conditions: sodium 0.088 M
Procedure, shortened: as §1

| Sequence | Tm [1] | folding enthalpy [2] |
| --- | --- | --- |
| GCAATCCGAAAGGATGC (((.(((....)))))) | 56.4 °C | -26 kcal/mol |
| CGCTCGGAAACGAGGGCG ((((((....)))..))) | 51.7 °C | -12.4 kcal/mol |
| GAGGTACGAAAGTATCTC (((.(((....))).))) | 50.5 °C | -32.3 kcal/mol |
| GATCCTACAGAGGATC ((((((....)))))) | 50.4 °C | -29.6 kcal/mol |
| GCTACTGGAAACAGCAGC (((.(((....))).))) | 44.7 °C | -28.7 kcal/mol |
| GTTAACGGAAACGTTAAC (((((((....))))))) | 56.9 °C | -42.3 kcal/mol |
| GGCTTCGAAAGAAGGCC ((((((....))).))) | 57.9 °C | -26.8 kcal/mol |
| GGATACGAAAGTAATTCC ((((((....)))..))) | 27.7 °C | -12 kcal/mol |
| GCGTAACGAAAGTTGCGC (((.(((....))).))) | 63 °C | -53 kcal/mol |
| GATCTGGTCCAGATC ((((((...)))))) | 50.8 °C | -33.4 kcal/mol |
| GATCTATCAGTAGATC ((((((....)))))) | 40.4 °C | -32.5 kcal/mol |
| GATCGACCCGTCGATC ((((((....)))))) | 60.1 °C | -47.1 kcal/mol |
| GGGTGGAAACACCC (((((....))))) | 63.5 °C | -28.2 kcal/mol |
| GAGGGCGAAAGCCTTCTC ((((((....)))..))) | 52 °C | -16.6 kcal/mol |
| GAACCCGAAAGGGATTTC ((((((....)))..))) | 29.5 °C | -11.1 kcal/mol |
| GGGGACGAAAGTCGCCCC ((((((....)))..))) | 65.4 °C | -11 kcal/mol |
| GGCAGACGAAAGTCAGCC (((.(((....))).))) | 64.4 °C | -32.8 kcal/mol |
| GATCACAAGCGTGATC ((((((....)))))) | 56.6 °C | -37.6 kcal/mol |
| GATCCATCGCTGGATC ((((((....)))))) | 50.8 °C | -39.1 kcal/mol |
| GCGTAAACGAAAGTTCGC (((..(((....)))))) | 48.2 °C | -33.7 kcal/mol |
| GTCCTCGAAAGAGGGAC ((((((....))).))) | 53.9 °C | -15.7 kcal/mol |
| GATCCGTTACGGATC ((((((...)))))) | 63.9 °C | -34.6 kcal/mol |
| GTCTGCGAAAGCATCGAC ((((((....)))..))) | 33.6 °C | -14.8 kcal/mol |

| Sequence | Tm [1] | folding enthalpy [2] |
| --- | --- | --- |
| GCCCCAGGAAACTGGAGC ((.((((....)))).)) | 46.7 °C | -25.3 kcal/mol |
| GATCACTTGAGTGATC ((((((....)))))) | 56.1 °C | -42.4 kcal/mol |
| GTTCGCCGAAAGGCAAC (((.(((....)))))) | 43.3 °C | -12.5 kcal/mol |
| GCGAGGGCGAAAGCCCGC (((..(((....)))))) | 59.5 °C | -8.66 kcal/mol |
| GACAAAGAAATTTGTC ((((((....)))))) | 43.4 °C | -27.6 kcal/mol |
| GCGAGTCATCGC ((((....)))) | 67.8 °C | -24.8 kcal/mol |
| GTCACTCCGAAAGGAGAC (((..(((....)))))) | 31.6 °C | -8.95 kcal/mol |
| GAATATGGAAACGTATTC (((((.(....).))))) | 34.2 °C | -25.3 kcal/mol |
| GCATGGCGAAAGCTAGGC ((.(.((....)).).)) | 52.2 °C | -21.6 kcal/mol |
| GTGTTAGGAAACTAACAC (((((((....))))))) | 57.8 °C | -42.1 kcal/mol |
| GGCTAACGAAAGTTTGCC (((.(((....))).))) | 54.7 °C | -61 kcal/mol |
| GGTGTTGGAAACAACACC (((((((....))))))) | 66.5 °C | -38.4 kcal/mol |
| GAGAGAGGAAACTCTTTC ((.((((....)))).)) | 29.9 °C | -20.5 kcal/mol |
| GCCGGGCGAAAGCAGGGC (((..((....))..))) | 62.2 °C | -29 kcal/mol |
| GCCTCGGGAAACTGGGGC (((.(.(....).).))) | 47.4 °C | -37.5 kcal/mol |
| GTGTCAGAAATGACAC ((((((....)))))) | 56.4 °C | -35.9 kcal/mol |
| GGTTGTACGAAAGTAACC (((..(((....)))))) | 38 °C | -20.9 kcal/mol |
| GTTGAACGAAAGTTAAC (((.(((....)))))) | 30 °C | -12.3 kcal/mol |
| GATGACGGAAACGTTATC (((.(((....))).))) | 46.2 °C | -29.6 kcal/mol |
| GCACAGTCGAAAGACTGC (((..(((....)))))) | 39.3 °C | -8.86 kcal/mol |
| GTGCGCACGAAAGTGCAC (((..(((....)))))) | 64 °C | -11.4 kcal/mol |
| GCCCAAGGAAACTCGGGC ((((.((....)).)))) | 48.8 °C | -26.9 kcal/mol |
| GGTTTCGAAAGAATACC ((((((....))).))) | 38 °C | -25.6 kcal/mol |

| Sequence | Tm [1] | folding enthalpy [2] |
| --- | --- | --- |
| GACGATGGAAACATTGTC (((.(((....))).))) | 47.1 °C | -35.2 kcal/mol |
| GACAGGGGAAACCCTATC ((.((((....)))).)) | 28 °C | -12.8 kcal/mol |
| CGTCAGAAATGACG (((((....))))) | 51.6 °C | -24.5 kcal/mol |
| GATCCTTCTAGGATC ((((((...)))))) | 57.1 °C | -30.6 kcal/mol |
| GGGATCGAAAGATAACCC ((((((....)))..))) | 34.9 °C | -19.4 kcal/mol |
| GCGTTGCGAAAGCACGGC ((..(((....)))..)) | 58.9 °C | -13.6 kcal/mol |
| GGGAACGAAAGTTGACCC ((((((....)))..))) | 37.8 °C | -20.9 kcal/mol |
| GCCATGCGAAAGCTAGGC (((..((....))..))) | 62.2 °C | -27.3 kcal/mol |
| GCTCCACGAAAGTGAAGC (((.(((....))).))) | 51.2 °C | -30.2 kcal/mol |
| GTTATTGGAAACAATAAC (((((((....))))))) | 49.7 °C | -35 kcal/mol |
| GTCGGTGGAAACGCCGAC (((((.(....).))))) | 63.2 °C | -50 kcal/mol |
| GCGCCTGGAAACAGGTGC ((.((((....)))).)) | 64.2 °C | -46.6 kcal/mol |
| GAGCTCGCGAAAGCGCTC (((..(((....)))))) | 41.8 °C | -14.2 kcal/mol |
| GATCCCTCTAGGGATC ((((((....)))))) | 66.6 °C | -33.9 kcal/mol |
| CGTGGCGGAAACGCTACG (((.(((....))).))) | 59.6 °C | -33.8 kcal/mol |
| GGGAACGAAAGTTGCCC ((((((....))).))) | 53 °C | -28.6 kcal/mol |
| GTCCACCCGAAAGGGGAC (((..(((....)))))) | 47 °C | -18.5 kcal/mol |
| GTGCCCGAAAGGGGGCAC ((((((....)))..))) | 69.1 °C | -22.2 kcal/mol |
| GGCTCCGAAAGGAGCGCC ((((((....)))..))) | 68.6 °C | -6.52 kcal/mol |
| GGGAACGAAAGTTTACCC ((((((....)))..))) | 34.1 °C | -21.1 kcal/mol |
| GACTTTGGAAACAAAGCC (.(((((....))))).) | 39 °C | -22.4 kcal/mol |
| GCCCTCGAAAGAGAGGGC ((((((....)))..))) | 59.9 °C | -33 kcal/mol |
| GTTCCAGGAAACTGGAGC (.(((((....))))).) | 47.2 °C | -19.6 kcal/mol |

| Sequence | Tm [1] | folding enthalpy [2] |
| --- | --- | --- |
| GGATCTCGAAAGAGGTCC (((.(((....))).))) | 57.3 °C | -41.4 kcal/mol |
| GATCCCTCACGGGATC ((((((....)))))) | 59 °C | -39.5 kcal/mol |
| GTCGGCGAAAGCCGGAC ((((((....))).))) | 61.1 °C | -12.4 kcal/mol |
| GCGACTGGAAACAACCGC (((..((....))..))) | 29.2 °C | -18.1 kcal/mol |
| GAGATACGAAAGTAGCTC (((.(((....))).))) | 57.5 °C | -40.8 kcal/mol |
| GGTCTACGAAAGTACACC (((.(((....))).))) | 35.8 °C | -22 kcal/mol |
| GGTGGCGAAAGCCCGACC ((((((....)))..))) | 41.5 °C | -12.8 kcal/mol |
| GATTACGAAAGTATAATC ((((((....)))..))) | 27.1 °C | -7.84 kcal/mol |
| GCGCGCGAAAGCGACCGC ((((((....)))..))) | 54.3 °C | -16.8 kcal/mol |
| GAAGGCGAAAGCCCCTTC ((((((....)))..))) | 35.1 °C | -9.89 kcal/mol |
| GCACCGCGAAAGCACTGC (((..((....))..))) | 31.2 °C | -8.63 kcal/mol |
| CGTGCGGAAACGCTACG ((((((....))).))) | 50.6 °C | -27.6 kcal/mol |
| GTGTAACGAAAGTTTCAC (((.(((....))).))) | 44.9 °C | -22.9 kcal/mol |
| GGGCTCGGAAACGGGCTC (.((.((....)).)).) | 49.6 °C | -20.2 kcal/mol |
| GGCCGCGAAAGCGGGGCC ((((((....)))..))) | 63.6 °C | -12.7 kcal/mol |
| GGGATTGGAAACAACCCC (((.(((....))).))) | 42.4 °C | -28 kcal/mol |
| GGCCGAGGAAACCCAGCC (((.(.(....).).))) | 29.6 °C | -11.8 kcal/mol |
| GTATCGGAAACGATAC ((((((....)))))) | 55.5 °C | -40.4 kcal/mol |
| GATCCGTGTTCGGATC ((((((....)))))) | 61.4 °C | -36.2 kcal/mol |
| GCTGCCGAAAGGCAAGC ((((((....))).))) | 66.7 °C | -19.2 kcal/mol |
| GTCAACGAAAGTTTCGAC ((((((....)))..))) | 26.6 °C | -14.3 kcal/mol |
| GGTAGGGGAAACTCTACC (((((.(....).))))) | 46 °C | -37.4 kcal/mol |
| GCGGAGCGAAAGCTAAGC ((..(((....)))..)) | 54 °C | -12.8 kcal/mol |
